Published values collected from several papers.
Protocols differ between the studies behind these lines.
Target: Glycogen synthase kinase-3 alpha (GSK3A, Homo sapiens, UniProt P49840)

| SMILES | assay | setting | remaining binding [%] |
| --- | --- | --- | --- |
| O=C(NCCCN1CCOCC1)c1ccc(Nc2ncc(Cl)c(-c3ccc(Cl)s3)n2)cc1 | binding, competition with immobilised ligand | 1 µM | 43 |
| Cc1cnn2ncc(-c3ccnc(N(C)C)n3)c2c1 | binding | 1 µM | 96 |
| Cc1nc(C2CCN(C(=O)c3ccc(OC(F)(F)F)cc3N)CC2)c2ncc(N3CCN(C)CC3)cc2n1 | cell-free assay, competition with immobilised ligand | 1 µM | 85 |
| COc1cnc(Nc2cccc(S(N)(=O)=O)c2)nc1N1CCN(c2ccccc2)C(=O)C1 | binding, competition with immobilised ligand | 1 µM | 90 |
| COc1ccc2c(O[C@@H]3C[C@H]4C(=O)N[C@]5(C(=O)O)CC5/C=C\CCCCC[C@H](NC(=O)OC5CCCC5)C(=O)N4C3)cc(-c3csc(NC(=O)C(C)C)n3)nc2c1C (some centres unmarked) | cell-free assay, competition with immobilised ligand | 1 µM | 100 |
| CN(C)c1ncc(F)c(-c2cnn3ncccc23)n1 | binding | 1 µM | 82 |
| O=C(c1ccc(Nc2nccc(-c3cc4ccccc4s3)n2)cc1)N1CCC(N2CCCC2)CC1 | binding, competition with immobilised ligand | 1 µM | 82 |
| O=C(NCC1CCOCC1)c1n[nH]cc1NC(=O)c1c(F)cccc1F | binding, competition with immobilised ligand | 1 µM | 0 |
| COCCOc1nc(-c2ccc(Cl)nc2)nc2c1CN(C(=O)c1ncn3ccccc13)CC2 | cell-free assay, competition with immobilised ligand | 0.1 µM | 100 |
| O=C(c1ccc(Nc2ncc(Cl)c(-c3ccc(Cl)s3)n2)cc1)N1CCC(N2CCCC2)CC1 | binding, competition with immobilised ligand | 1 µM | 22 |
| C[C@@H]1CCN(c2nccc(-c3cnn4ncccc34)n2)C1 | binding | 1 µM | 80 |
| COc1ccc2c(c1)O[C@@H](c1ccc(OC)c(OC)c1)C[C@H]2NC(=O)C1(c2ccc3c(c2)OC(F)(F)O3)CC1 | cell-free assay, competition with immobilised ligand | 1 µM | 100 |
| CC1CCCN1c1nccc(-c2cnn3ncccc23)n1 (centres unmarked) | binding | 1 µM | 94 |
| C[C@@H](c1ccc(-n2cnc3c(N)ncnc32)cc1)N1CCc2nn(C)c(Cc3ccccc3)c2C1=O | binding, competition with immobilised ligand | 0.1 µM | 72 |
| CN(C)C(=O)Cn1cc(-c2nc([C@@](C)(c3ccc(-c4cnc(N)nc4)cc3)C3CC3)no2)cn1 | cell-free assay, competition with immobilised ligand | 1 µM | 100 |
| COc1ccnn2ncc(-c3ccnc(N(C)C)n3)c12 | binding | 1 µM | 96 |
| CC(C)(O)c1cncc(-c2nc3ccc(F)cc3n2C2CC2)c1 | cell-free assay, competition with immobilised ligand | 1 µM | 100 |
| COc1cnc(Nc2cccc(S(N)(=O)=O)c2)nc1N1CCN(c2ccccc2)CC1 | binding, competition with immobilised ligand | 1 µM | 99 |
| N[C@H]1CCN(c2nccc(-c3cnn4ncccc34)n2)C1 | binding | 1 µM | 86 |
| Nc1ncc2c(n1)-c1c([nH]c3ccc(C#CC4CC4)cc13)CCCC2 | binding, competition with immobilised ligand | 1 µM | 57 |
